Screening results from PubChem BioAssay.
CHT block = inhibitors of human choline transporter CHT | Q9GZV3 | CHT-expressing cells, membrane potential dye, choline response; stronger effect = lower value | B-score at 10 µM | 310,000 compounds, 0.86% hits | AID 488975;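 active = B-score over 3 SD under the library average, and starting fluorescence ratio not unusually high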;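 also: choline stimulus applied at its EC90 after an EC20 pre-addition; B-score computed on integrated fluorescence ratio after choline addition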
Target sequence (Q9GZV3 whole entry, looked up): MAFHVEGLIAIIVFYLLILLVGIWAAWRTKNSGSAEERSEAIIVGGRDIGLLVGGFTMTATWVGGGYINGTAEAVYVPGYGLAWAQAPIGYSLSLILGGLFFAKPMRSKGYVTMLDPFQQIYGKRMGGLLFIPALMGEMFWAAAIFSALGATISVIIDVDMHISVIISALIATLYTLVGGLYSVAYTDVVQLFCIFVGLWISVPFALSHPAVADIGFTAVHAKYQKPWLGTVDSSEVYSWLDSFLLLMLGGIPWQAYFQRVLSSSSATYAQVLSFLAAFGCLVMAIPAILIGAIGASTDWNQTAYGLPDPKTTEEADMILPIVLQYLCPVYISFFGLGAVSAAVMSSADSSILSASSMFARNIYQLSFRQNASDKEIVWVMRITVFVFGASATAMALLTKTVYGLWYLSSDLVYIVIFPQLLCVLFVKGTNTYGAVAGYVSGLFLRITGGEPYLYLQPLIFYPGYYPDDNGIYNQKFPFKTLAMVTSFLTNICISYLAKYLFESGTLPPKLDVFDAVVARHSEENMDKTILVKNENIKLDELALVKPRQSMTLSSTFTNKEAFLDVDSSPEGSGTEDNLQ
procasp3 activ = activates human procaspase-3. recombinant procaspase-3 D3A, Ac-DEVD-pNA absorbance 405 nm. 330,000 compounds, 0.11% hits. AID 463141. activation, % at 8.5 µM. P42574;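 active = activation above the mean of all tested compounds plus 3 SD, cut at about 21% in these data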
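material = Procaspase-3 D3A mutant | probe or stimulus = Ac-DEVD-pNA | compound = single dose, 8.5 µM nominal compound, 0.8% DMSO | timing = 1 h preincubation, 2 h reaction | measured by = 405 nm absorbance of p-nitroaniline, reads at 0 and 120 min | benchmarks = DMSO-only low control, 5 µM PC-3 D3A high control | repeats = singlicate, each compound tested once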
procasp7 counter = counter-screen: procaspase-7 (human) activation | 330,000 compounds, 0.093% hits | activation, % at 8.5 µM | recombinant procaspase-7, Ac-DEVD-pNA absorbance 405 nm; D23A/D198A/D206A triple mutant, cannot self-cleave; scale: DMSO 0, 5 µM enzyme 100;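 active = percent activation above the screen-wide mean plus 3 SD, cut at about 25% in these data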
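System: Procaspase-7 triple mutant (PC-7 D3A); measure: % activation from two-timepoint absorbance difference, scaled to controls; times: 1 h compound preincubation, 2 h substrate cleavage, 25 °C; also added: Ac-DEVD-pNA substrate, 400 µM as added; measured by: Epi-absorbance of released pNA at 405 nm, two timepoints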
CHT PAM = allosteric activators of human choline transporter CHT; CHT-expressing cells, membrane potential dye, choline EC20; stronger effect = higher value; LV-AA mutant CHT in HEK293 cells; 310,000 compounds, 0.49% hits; AID 488977; Q9GZV3; B-score at 10 µM;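 active = initial fluorescence not abnormally high and integrated response B-score, plate-corrected, over 3 SD above library mean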
CHT block conf = confirmation of human choline transporter CHT inhibitors; 2,400 compounds, 70% hits; CHT activity remaining % of control (stronger effect = lower value), % at 10 µM; CHT-expressing cells, choline membrane potential dye; LV-to-AA substituted CHT, HEK293 cells; shares compounds with CHT block; AID 493221;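 active = choline transporter activity left, mean of duplicates at 10 µM, below buffer-only control mean minus 3 SD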;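 also: depolarization triggered by choline at its EC90 following an EC20 pre-addition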
HEK293 CHT ctr = counter-screen for CHT inhibitors: effect in parental HEK293 cells; AID 493222; shares compounds with CHT block; membrane potential dye, choline response; active = decrease or increase beyond buffer ±3SD; 2,400 compounds, 4% hits; membrane potential ratio readout (active if shifted either direction beyond buffer ±3SD; no single direction) at 10 µM;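 also: parental cells lack the transporter so any hit is non-specific; ratio is peak minus trough fluorescence over baseline after EC90 choline challenge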
A number is an active result; . = inactive; / = not tested or not shown. An excerpt weighted towards active compounds, which were near 1.3% of everything screened.

SMILES	CHT block	procasp3 activ	procasp7 counter	CHT PAM	CHT block conf	HEK293 CHT ctr
CC(/C=C1\SC(=S)N(CC(=O)O)C1=O)=C\c1ccccc1	-6	.	.	.	40%	.
O=C(NCC(=O)N1CCN(Cc2ccccc2)CC1)c1cc(Cl)cc([N+](=O)[O-])c1	/	.	.	/	/	/
S=C(NCc1ccc(Cl)cc1)NCc1ccccn1	.	.	.	.	/	/
CN(C)c1ccc(S(=O)(=O)N2CCCCC2)cc1NC(=O)CN1C(=O)NC2(CCCC2)C1=O	.	.	.	.	/	/
Cc1cc(NC(=O)Cn2nc(C(=O)O)c3ccccc3c2=O)c([N+](=O)[O-])cc1C	.	.	.	.	/	/
O=C(NC(=S)Nc1ccccc1O)c1ccc(-c2ccc(Cl)cc2)o1	.	.	.	.	/	/
COc1cccc(/C=N/n2c(-c3n[nH]c4c3CCC4)n[nH]c2=S)c1OC	.	.	.	.	/	/
C[C@@]12C(=O)N(CC3CC3)CC(=O)N1[C@H](/C=C/c1ccccc1)[C@@H]1C(=O)N(c3ccccc3)C(=O)[C@@H]12	.	.	.	.	/	/
c1ccc(C(c2ccccc2)N2CCN(Cc3nnnn3C3CCCC3)CC2)cc1	-5.6	.	.	.	.	.
COc1ccc(CNC(=O)CN2CCN(c3ccccc3O)CC2)cc1OC	.	.	.	.	/	/
O=c1cc(-c2ccccc2)nc2c(-c3ccccc3)c(C(F)(F)F)[nH]n12	-5.7	.	.	.	69%	.
CSc1ncccc1C(=O)OCC(=O)N(C)c1c(N)n(Cc2ccccc2)c(=O)[nH]c1=O	.	.	.	.	/	/
CC(C)(C)NC(=O)CSc1ncnc2c1nnn2Cc1ccccc1Cl	-6.7	.	.	.	.	.
C/C(=N\N=C(N)N)c1ccc(Cl)c(Cl)c1	-11	.	.	.	19%	.
CCCC(=O)Nc1ccc(NC(=O)c2ccccn2)cn1	.	.	.	.	/	/
Cc1ccc(S(=O)(=O)Nc2cccc(C(=O)NCc3ccc(S(N)(=O)=O)cc3)c2)cc1	.	.	.	.	/	/
Cc1nnc(SCC(=O)Nc2cc(C(F)(F)F)ccc2N2CCOCC2)o1	.	.	.	.	/	/
O=C(Nc1ccc(S(=O)(=O)Nc2ccnn2-c2ccccc2)cc1)C(F)(F)F	.	.	.	.	/	/
CC1CCN(C(=O)c2ccc3c(c2NCCO)C(=O)c2ccccc2C3=O)CC1	-6.3	.	.	.	50%	2.3
CCCCOc1ccc(C(=O)NCC(=O)OC2CCOC2=O)cc1 (stereo not given)	-5	.	.	.	.	.
CCNC(=O)[C@H]1O[C@@H](n2cnc3c(N)nc(NCCc4ccc(CCC(=O)O)cc4)nc32)[C@H](O)[C@@H]1O	-5.3	.	.	.	46%	.
Cc1cc(NC(=O)c2ccc3c(c2)C(=O)N(Cc2ccccc2)C3=O)no1	.	.	.	.	/	/
CCCCSc1nc(C)cc(C)c1S(=O)(=O)c1ccccc1C	-7.6	.	.	.	.	.
CC1CCCCC1NC(=O)c1ccc2c(c1)[nH]c(=O)n2C1CCCC1 (stereo not given)	-9.9	.	.	.	40%	.
COc1cc(NC(=O)Cn2cnc3c(OCc4ccccc4)ncnc32)cc(OC)c1OC	/	.	.	/	/	/
SMILES	CHT block	procasp3 activ	procasp7 counter	CHT PAM	CHT block conf	HEK293 CHT ctr
COc1cc2c(cc1OC)C(c1c(Cl)cccc1Cl)NC(=O)C2 (stereo not given)	-5.4	.	.	.	.	.
COc1ccc(C(=O)N/N=C(\C)CC(=O)NC2CCCCC2)c(OC)c1	.	.	.	.	/	/
Oc1cccc(C(O)CNCc2ccc(OCc3ccc(Cl)cc3Cl)cc2)c1 (stereo not given)	-5.6	.	.	.	69%	.
COc1ccc(CCNC(=O)CCOc2ccc(C(C)(C)C)cc2)cc1OC	.	.	.	.	/	/
Cc1ccc2oc(C(=O)Nc3cc(C)on3)c(C)c2c1	/	.	.	/	/	/
COc1cc(-c2nnc(NC(=O)CCS(=O)(=O)c3ccccc3)o2)cc(OC)c1OC	.	.	.	.	/	/
COc1cccc(C2=NOC(C(=O)NCc3ccc(F)cc3)C2)c1 (stereo not given)	-5.1	.	.	.	66%	.
COc1cc(S(=O)(=O)Nc2cccnc2)ccc1Cl	.	.	.	.	/	/
Cn1c(C(=O)O)c(C=O)c2ccccc21	-6.7	.	.	.	.	.
COc1cc(C(CCN2CCCC(C)C2)c2c(OC)cc(OC)c3c(-c4ccccc4)cc(=O)oc23)cc(OC)c1OC (stereo not given)	-8.7	.	.	.	22%	.
CC(=O)Oc1ccc(/C=C(\NC(=O)c2ccco2)C(=O)NCc2ccco2)cc1	.	.	.	.	/	/
CCOc1ccc(-n2c(-c3ccc(Br)cc3)c[n+]3c2CCCCC3)cc1	.	.	.	.	/	/
CN1CCc2c(sc(NC(=O)C3CCN(S(=O)(=O)c4cccs4)CC3)c2C(N)=O)C1	.	.	.	.	/	/
CN(C)C(=O)CSc1n[nH]c(=O)n1CCc1ccccc1	.	.	.	.	/	/
COc1cccc(CNc2ccc(N3CCCCC3)cc2)c1OC	-15	.	.	.	12%	.
CCCc1nc2oc3c(NCC4CCCO4)ncnc3c2c2c1COC(C)(C)C2 (stereo not given)	-8.1	.	.	.	16%	.
N=C(N)SCc1ccccn1	-5.9	.	.	.	33%	.
CC(C)c1ccccc1OCC(=O)Nc1cc(S(=O)(=O)N2CCOCC2)ccc1N1CCCC1	.	.	.	.	/	/
CCCCN(CCCC)CCNC(=O)c1cn(CC)c2ccc(S(=O)(=O)N(C)C3CCCCC3)cc2c1=O	-7.1	.	.	.	20%	.
CCOC(=O)C1CCN(C(=O)COC(=O)Cc2ccc(Cl)cc2)CC1	.	.	.	.	/	/
O=c1[nH]c(=O)n(-c2ccc(F)cc2)c2c1C(C(F)(F)F)(C(F)(F)F)N=C(c1ccc(F)cc1)N2	-7	.	.	.	54%	.
CC(C)(C)CC(C)(C)NC(=S)Nc1ccc2nc(-c3ccccn3)c(-c3ccccn3)nc2c1	-8.4	.	.	.	45%	.
CCOc1ccc(-c2cc(C(=O)NCCCN3CCOCC3)c3ccccc3n2)cc1	.	.	.	.	/	/
O=C(COC(=O)c1ccccc1)NCc1ccco1	.	.	.	.	/	/
O=C(NC(=S)N1CCCC(C(F)(F)F)C1)c1ccc(F)cc1 (stereo not given)	.	.	.	.	/	/
Cc1ccc(C2C(N)C(=O)N2c2ccc(C)cc2)cc1 (stereo not given)	.	.	.	.	/	/
CCc1c(C)sc(NC(=O)c2ccoc2C)c1C(N)=O	.	.	.	.	/	/
COc1ccccc1Nc1nnc(SCC2CCCCO2)s1 (stereo not given)	-6.3	.	.	.	57%	.
Cc1csc(NC(=O)COc2ccc3c(c2)CCC3)n1	/	.	.	/	/	/
